Source: PubChem (several laboratories)
Rad51 HR inh – blocks human Rad51 in homologous recombination; Q06609; hRad51 DNA strand exchange, fluorescence dequenching; inhibition, % at 10 µM; 0.085% of 200,000 active; AID 1385;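 active means inhibition above 40% at the single screening dose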
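material = hRad51 filaments on single-stranded DNA | reagent = Donor/quencher-labelled 47-bp dsDNA substrate | compound = 10 µM final, single point | schedule = strand-exchange reaction 15 min at room temperature | measured by = fluorescein emission 520 nm, excitation 485 nm | read-out basis = % inhibition versus plate control and blank means | benchmarks = plate controls and plate blanks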
S1P4 antagonist – antagonists of human S1P4 receptor; O95977; S1P4-expressing cells, antagonist mode, reporter read-out; inhibition, % at 4.98 µM; 0.26% of 220,000 active; AID 1510; in the data active means inhibition above about 29%
Target sequence (O95977 whole entry, looked up): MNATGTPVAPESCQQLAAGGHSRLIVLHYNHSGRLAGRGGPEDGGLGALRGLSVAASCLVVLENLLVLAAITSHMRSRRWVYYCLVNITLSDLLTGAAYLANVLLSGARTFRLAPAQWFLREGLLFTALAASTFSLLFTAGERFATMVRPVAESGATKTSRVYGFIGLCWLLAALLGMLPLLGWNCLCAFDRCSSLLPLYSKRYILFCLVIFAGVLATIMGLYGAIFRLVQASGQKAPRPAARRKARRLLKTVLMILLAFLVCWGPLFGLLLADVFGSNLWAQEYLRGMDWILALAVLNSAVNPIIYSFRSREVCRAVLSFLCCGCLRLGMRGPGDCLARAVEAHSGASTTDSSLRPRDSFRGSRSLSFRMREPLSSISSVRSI
Biofilm kill mix – mixtures killing C. albicans biofilm | 0.02% of 120,000 active | inhibition, % at 7.6 µM | AID 1242 | C. albicans biofilm persisters + clotrimazole, fluorescence viability; primary screen in compound mixtures of four per well;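 further: compounds exposed to preformed 24 h biofilms for 48 h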
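Test system: C. albicans biofilms. Buffer or medium: RPMI/MOPS medium, pH 7.0. Timing: 48 h compound exposure at 37 °C. Technique: Alamar Blue fluorescence. Evaluation: percent inhibition of biofilm viability.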
S1P4 ag – agonists of human S1P4 receptor | S1P4-expressing cell line, agonist reporter assay | activation, % at 4.98 µM | 0.35% of 220,000 active | AID 1509; in the data active means activation above about 11%
HMGR II inh – inhibitors of class II HMG-CoA reductase from Enterococcus faecalis. purified E. faecalis HMGR, NADPH absorbance 340 nm kinetic. AID 1066. 0.41% of 190,000 active. inhibition, % at 10 µM;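 active means inhibition above a set limit, the median over all tested compounds plus 3 SD, cut at about 9.5% in these data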;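 further: enzyme runs in reverse so mevalonate oxidation gives rising NADPH absorbance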
S1P3 antag – blocks the human S1P3 receptor; CHO S1P3 NFAT-BLA reporter, FRET fluorescence, antagonist mode; inhibition, % at 4.98 µM; 0.27% of 170,000 active; AID 485;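 active means inhibition above the plate cutoff, the mean inhibition of test wells on that plate plus 3 SD, cut at about 28% in these data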;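 further: cells challenged with S1P at its EC80 of 0.8 µM; blue over green emission ratio from cleaved BLA substrate after 4 h stimulation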
S1P4 agonist cf – human S1P4 agonism, confirmation; shares compounds with S1P4 ag; S1P4 agonist cell-based reporter assay; activation, % at 4.98 µM; 7% of 740 active; AID 1523; in the data active means activation above about 12%
S1P1 agonist – human S1P1 agonism as S1P4 agonist counter-screen; 4% of 740 active; S1P1 agonist cell-based assay, activation; activation, % at 4.98 µM; AID 1563; shares compounds with S1P4 ag; in the data active means activation above about 21%
Numbers stand for hits; i = inactive; nt = no result shown. Hits are enriched below; roughly 1.2% of the tested compounds scored in any of these assays.

SMILES	Rad51 HR inh	S1P4 antagonist	Biofilm kill mix	S1P4 ag	HMGR II inh	S1P3 antag	S1P4 agonist cf	S1P1 agonist
CN(C)S(=O)(=O)N1CCN(C(=O)c2cccs2)CC1	i	i	nt	i	i	nt	nt	nt
CC1(C)Cc2c(c(-c3ccccc3)nc3sc4c(=O)[nH]c(=S)[nH]c4c23)CO1	nt	i	i	i	nt	i	nt	nt
CSc1nc(-c2ccc(Cl)cc2)nc(N)c1C#N	i	i	i	i	nt	i	nt	nt
O=C(Nc1ccc2c(c1)ncn2-c1ccccc1)c1ccco1	i	i	nt	i	i	i	nt	nt
CNC(=O)NC(=O)C(C)OC(=O)c1c2c(nc3ccccc13)/C(=C/c1cccs1)CC2 (stereo not drawn)	i	i	i	i	i	i	nt	nt
Cc1ccc(C(=O)NCCN2C3=NC[C@H](C(C)C)N3C[C@H]2Cc2ccc(O)cc2)cc1Br	i	i	i	i	i	i	nt	nt
CNC(=S)N1CCc2cc(OC)c(OC)cc2C1COc1ccc(OC)cc1 (stereo not drawn)	i	i	i	i	i	i	nt	nt
C/C(CCN1CCCCc2nc(C)c(C)cc21)=N\O[C@@H](C)c1cn([C@H](CO)Cc2ccccc2)nn1	i	i	i	i	i	i	nt	nt
COC(=O)C(C)(C)ONC(=O)Nc1ccccc1	i	i	i	194.1	i	i	i	i
CCOc1ccc(NC(=S)N(CC)Cc2ccccc2)cc1	i	i	i	i	i	i	nt	nt
COc1cc(C#N)c(NC(=S)N2CCOCC2)cc1OC	i	i	i	24	i	i	i	i
O=C(OCc1cnc(Cl)s1)c1ccccc1Cl	i	i	nt	i	i	nt	nt	nt
O=C(Nc1nnc(SCc2ccc(F)cc2)s1)c1cccnc1Cl	i	i	i	i	i	i	nt	nt
Cc1nc2cc(NC(=O)NCc3ccco3)ccc2o1	i	i	nt	20	i	i	i	i
O=C(CN1c2ccccc2Sc2ccccc21)NNC(=S)Nc1ccc(Cl)cc1Cl	nt	i	nt	i	i	nt	nt	nt
N#Cc1cnn2ccc(-c3cc(N4CCOCC4)ccc3[N+](=O)[O-])nc12	i	i	i	13.9	i	i	i	i
COc1cccc(C2=NOC(C(=O)N3CCN(C(=O)c4ccco4)CC3)C2)c1 (stereo not drawn)	i	i	nt	37	i	i	i	i
CCc1ccc2c(c1)/C(=N/OC)C(=O)N2	i	i	i	60.4	i	i	i	i
COc1ccc(NC(=O)CSc2nc3ccccc3n2-c2ccccc2)c([N+](=O)[O-])c1	nt	i	i	44.5	i	i	i	i
O=C(CSc1ccc(F)cc1)NCCSc1ccccc1	i	i	i	11	i	i	i	i
CCNC(=S)NNC(=O)c1cc(C)nc2ccccc12	i	i	i	43.7	i	i	i	i
Cc1cc(C)n(-c2nc3ccccc3nc2N2CCCC2)n1	i	i	nt	87	i	nt	i	i
COc1cc(C2NC(=S)NC(C)=C2C(=O)Nc2cc(C)cc(C)c2)ccc1O (stereo not drawn)	i	i	i	33	nt	i	i	i
CC(C)Sc1nc2ccc(Br)cc2[nH]1	i	i	i	13.8	i	i	i	i
COc1ccc(-c2noc(CSc3nc4sc(C)c(C)c4c(=O)n3-c3ccccc3)n2)cc1	i	i	i	21	i	i	i	i
CC(=O)c1ccc(N2CCN(c3ncc(C(F)(F)F)cc3Cl)CC2)cc1	i	i	nt	i	i	nt	nt	nt
Cn1c(NC(=O)c2ccc(Cl)cc2Cl)cc(=O)n(C)c1=O	i	i	nt	i	i	i	nt	nt
N#CCC(CNc1ncc(C(F)(F)F)cc1Cl)OC(=O)c1cccc(C(F)(F)F)c1 (stereo not drawn)	i	i	nt	15.9	i	nt	i	i
COc1ccc(-c2nnc(SCc3nnc(-c4cccs4)o3)n2CC2CCCO2)cc1 (stereo not drawn)	nt	i	i	57.1	i	i	i	i
COc1cccc(NC(=S)/C(=C(\[O-])c2ccc(C)c([N+](=O)[O-])c2)[n+]2ccccc2)c1	i	i	nt	i	i	nt	nt	nt
